Data set [1] is described as follows: Metabolic stability in mouse liver microsomes assessed as parent compound remaining after 30 mins. Type of data set: ADME, Microsome. The note with it: read-out: Stability. Summed up: (§1)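 Compounds incubated with liver microsomes from human, rat, mouse, dog or monkey. Read-out is percent parent compound remaining at 30 min of incubation.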
(Liver microsomes are a subcellular fraction often used to study metabolism.)

Data set [2] is described as follows: Metabolic stability in human liver microsomes assessed as parent compound remaining after 30 mins. It is filed as ADME, Microsome. The note with it: read-out: Stability. A digest of the protocol: as §1
Data set [3] can be described thus: Metabolic stability in rat liver microsomes assessed as parent compound remaining after 30 mins. It is filed as ADME, Microsome. The settings on record: read-out: Stability. A digest of the protocol:
as §1

Data set [4] concerns the target T1, Prostaglandin E2 receptor EP3 subtype (Homo sapiens, UniProt P43115).
T1 sequence (P43115 whole entry): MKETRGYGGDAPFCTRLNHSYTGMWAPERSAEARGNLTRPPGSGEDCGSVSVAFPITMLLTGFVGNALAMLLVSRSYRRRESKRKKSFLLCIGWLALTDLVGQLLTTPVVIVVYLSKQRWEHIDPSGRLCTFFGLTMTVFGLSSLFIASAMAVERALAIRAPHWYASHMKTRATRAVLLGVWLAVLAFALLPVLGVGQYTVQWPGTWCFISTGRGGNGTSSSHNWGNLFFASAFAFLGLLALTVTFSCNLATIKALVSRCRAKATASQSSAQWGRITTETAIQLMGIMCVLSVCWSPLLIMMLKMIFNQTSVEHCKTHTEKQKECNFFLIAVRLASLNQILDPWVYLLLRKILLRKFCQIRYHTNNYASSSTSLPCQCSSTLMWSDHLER
Description: Displacement of [3H]PGE2 from human EP3 receptor in buffer. For orientation: In a radioligand displacement assay an active substance lowers the binding of a labelled ligand.

In data set [5] the target is T1, Prostaglandin E2 receptor EP3 subtype. Put plainly: Displacement of [3H]PGE2 from human EP3 receptor in presence of 10% human serum.
Data set [6] is described as follows: Metabolic stability in dog liver microsomes assessed as parent compound remaining after 30 mins. Type of data set: ADME, Canis lupus familiaris, Microsome. The settings on record: read-out: Stability. A digest of the protocol: as §1
The species entered for data set [7] is Rattus norvegicus. Put plainly: Antithrombotic activity in rat assessed as platelet aggregation. Type of data set: functional. A digest of the protocol: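 Functional EP3 antagonism measured in a rat platelet aggregation assay. Values reported as EC50 in nM.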
Data set [8] deals with T1, Prostaglandin E2 receptor EP3 subtype. Description: Partial displacement of [3H]PGE2 from human EP3 receptor in presence of 10% human serum.
Data set [9] can be described thus: assessed as parent compound remaining after 30 mins. The settings on record: read-out: Stability.
Data set [10] deals with T2, Cytochrome P450 3A4 (Homo sapiens, UniProt P08684). Put plainly: Inhibition of human CYP3A4 using 7-benzyloxy-4-trifluoromethylcoumarin as substrate. Type of data set: ADME. A digest of the protocol:
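Inhibition of human CYP3A4 with 7-benzyloxy-4-trifluoromethylcoumarin (BFC) as substrate. Values given as IC50.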

Data set [11] in a line: Metabolic stability in monkey liver microsomes assessed as parent compound remaining after 30 mins. Type of data set: ADME, Macaca mulatta, Microsome. The settings on record: rhesus monkey, read-out: Stability. Summed up:
as §1

The target in data set [12] is Prostaglandin E2 receptor EP4 subtype (Homo sapiens, UniProt P35408). Put plainly: Binding affinity to human EP4 receptor by radioligand displacement assay. Summed up: (§2)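 Radioligand displacement assays on a human prostanoid receptor panel (EP2, EP4, FP, IP). IC50 values reported in µM.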
Sequence of Prostaglandin E2 receptor EP4 subtype (P35408 whole entry): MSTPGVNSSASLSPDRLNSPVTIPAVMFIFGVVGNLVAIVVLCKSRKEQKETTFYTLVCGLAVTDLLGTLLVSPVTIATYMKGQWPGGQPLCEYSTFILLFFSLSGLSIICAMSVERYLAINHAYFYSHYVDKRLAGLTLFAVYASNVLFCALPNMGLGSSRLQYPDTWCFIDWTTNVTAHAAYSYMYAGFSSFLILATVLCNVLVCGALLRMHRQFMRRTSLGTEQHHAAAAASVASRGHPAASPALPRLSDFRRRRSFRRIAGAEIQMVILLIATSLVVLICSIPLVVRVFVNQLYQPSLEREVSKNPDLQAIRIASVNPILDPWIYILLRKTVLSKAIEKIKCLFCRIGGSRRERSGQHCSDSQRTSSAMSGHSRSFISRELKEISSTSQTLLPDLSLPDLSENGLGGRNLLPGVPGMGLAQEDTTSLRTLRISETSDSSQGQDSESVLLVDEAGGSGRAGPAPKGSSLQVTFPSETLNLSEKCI
Data set [13] has as its target Prostacyclin receptor (Homo sapiens, UniProt P43119). Put plainly: Binding affinity to human IP receptor by radioligand displacement assay. A digest of the protocol: as §2
Data set [14] addresses Prostaglandin E2 receptor EP2 subtype (Homo sapiens, UniProt P43116). Put plainly: Binding affinity to human EP2 receptor by radioligand displacement assay. Summed up: as §2
Data set [15] concerns the target Cytochrome P450 2C9 (Homo sapiens, UniProt P11712). Description: Inhibition of human CYP2C9. Type of data set: ADME.
Data set [16] concerns the target T2, Cytochrome P450 3A4. Put plainly: Inhibition of human CYP3A4 using dibenzylfluorescein as substrate. It is filed as ADME. A digest of the protocol: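 Inhibition of human CYP3A4 with dibenzylfluorescein (DBF) as substrate. Values given as IC50.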
Data set [17] deals with T3, Cytochrome P450 1A2 (Homo sapiens, UniProt P05177).
T3 sequence (P05177 whole entry): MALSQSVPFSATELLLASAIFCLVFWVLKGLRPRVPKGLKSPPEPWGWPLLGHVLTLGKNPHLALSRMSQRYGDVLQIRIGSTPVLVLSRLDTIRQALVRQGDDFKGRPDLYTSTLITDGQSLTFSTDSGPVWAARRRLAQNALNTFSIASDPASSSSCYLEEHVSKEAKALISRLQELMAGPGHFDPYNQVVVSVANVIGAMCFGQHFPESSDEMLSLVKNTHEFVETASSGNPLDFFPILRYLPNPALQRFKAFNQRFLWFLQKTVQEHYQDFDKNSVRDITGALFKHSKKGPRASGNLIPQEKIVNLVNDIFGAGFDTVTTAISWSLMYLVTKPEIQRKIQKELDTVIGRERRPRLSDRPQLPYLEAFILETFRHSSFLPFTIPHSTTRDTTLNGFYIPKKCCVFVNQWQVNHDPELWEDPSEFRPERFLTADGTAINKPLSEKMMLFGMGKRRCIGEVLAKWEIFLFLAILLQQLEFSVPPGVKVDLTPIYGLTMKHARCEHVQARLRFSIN
Description: Inhibition of human CYP1A2. It is filed as ADME.

In data set [18] the target is Prostaglandin F2-alpha receptor (Homo sapiens, UniProt P43088). Put plainly: Binding affinity to human FP receptor by radioligand displacement assay. A digest of the protocol:
as §2

Data set [19] deals with Cytochrome P450 2D6 (Homo sapiens, UniProt P10635). Description: Inhibition of human CYP2D6. Type of data set: ADME.
Sequence of Cytochrome P450 2D6 (P10635 whole entry): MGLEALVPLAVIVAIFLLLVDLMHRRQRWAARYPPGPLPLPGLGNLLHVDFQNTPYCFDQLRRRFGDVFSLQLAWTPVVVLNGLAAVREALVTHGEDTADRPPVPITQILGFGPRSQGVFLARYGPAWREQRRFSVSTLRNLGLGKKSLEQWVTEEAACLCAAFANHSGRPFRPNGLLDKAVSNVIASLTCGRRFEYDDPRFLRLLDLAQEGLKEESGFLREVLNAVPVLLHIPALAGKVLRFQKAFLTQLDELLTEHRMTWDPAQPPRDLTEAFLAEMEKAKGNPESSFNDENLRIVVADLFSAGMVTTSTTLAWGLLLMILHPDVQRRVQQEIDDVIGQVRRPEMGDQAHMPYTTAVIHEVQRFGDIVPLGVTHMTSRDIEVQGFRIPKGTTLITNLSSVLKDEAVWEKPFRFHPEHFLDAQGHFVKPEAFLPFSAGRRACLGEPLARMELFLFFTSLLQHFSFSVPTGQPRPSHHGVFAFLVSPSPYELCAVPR

Structures are written as SMILES.

T2 sequence (P08684 whole entry): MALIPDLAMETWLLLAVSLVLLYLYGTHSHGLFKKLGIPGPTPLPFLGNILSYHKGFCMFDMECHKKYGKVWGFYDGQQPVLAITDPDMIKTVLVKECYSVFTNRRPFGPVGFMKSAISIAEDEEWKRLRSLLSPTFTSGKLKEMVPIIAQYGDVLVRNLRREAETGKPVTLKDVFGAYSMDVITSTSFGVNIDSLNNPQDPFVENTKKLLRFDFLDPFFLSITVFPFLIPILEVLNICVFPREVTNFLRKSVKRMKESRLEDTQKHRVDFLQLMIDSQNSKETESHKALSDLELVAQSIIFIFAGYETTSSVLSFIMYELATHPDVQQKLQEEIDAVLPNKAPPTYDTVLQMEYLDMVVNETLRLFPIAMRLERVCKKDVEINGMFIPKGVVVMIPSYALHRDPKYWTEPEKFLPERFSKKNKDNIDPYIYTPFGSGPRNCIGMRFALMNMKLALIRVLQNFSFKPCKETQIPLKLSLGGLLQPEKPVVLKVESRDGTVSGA
Sequence of Prostaglandin E2 receptor EP2 subtype (P43116 whole entry): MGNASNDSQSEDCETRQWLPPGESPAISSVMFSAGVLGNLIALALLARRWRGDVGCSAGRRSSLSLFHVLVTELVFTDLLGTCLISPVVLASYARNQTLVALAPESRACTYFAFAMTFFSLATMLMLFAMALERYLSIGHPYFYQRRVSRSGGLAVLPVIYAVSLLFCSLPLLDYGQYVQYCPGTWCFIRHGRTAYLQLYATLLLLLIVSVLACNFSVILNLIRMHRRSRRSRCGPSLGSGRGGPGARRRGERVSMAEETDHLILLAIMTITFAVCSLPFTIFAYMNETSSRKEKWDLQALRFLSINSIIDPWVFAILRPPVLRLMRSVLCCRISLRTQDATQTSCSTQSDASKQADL
Sequence of Prostacyclin receptor (P43119 whole entry): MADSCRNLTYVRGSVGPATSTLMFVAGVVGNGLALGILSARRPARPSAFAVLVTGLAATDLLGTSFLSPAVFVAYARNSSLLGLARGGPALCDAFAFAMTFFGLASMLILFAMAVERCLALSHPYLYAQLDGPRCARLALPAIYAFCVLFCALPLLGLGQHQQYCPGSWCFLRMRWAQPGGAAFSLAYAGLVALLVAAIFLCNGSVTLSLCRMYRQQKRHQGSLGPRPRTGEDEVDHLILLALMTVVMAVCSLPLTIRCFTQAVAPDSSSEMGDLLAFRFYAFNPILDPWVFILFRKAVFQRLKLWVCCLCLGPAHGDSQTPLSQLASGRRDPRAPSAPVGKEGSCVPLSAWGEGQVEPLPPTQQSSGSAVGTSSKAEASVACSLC
Sequence of Prostaglandin F2-alpha receptor (P43088 whole entry): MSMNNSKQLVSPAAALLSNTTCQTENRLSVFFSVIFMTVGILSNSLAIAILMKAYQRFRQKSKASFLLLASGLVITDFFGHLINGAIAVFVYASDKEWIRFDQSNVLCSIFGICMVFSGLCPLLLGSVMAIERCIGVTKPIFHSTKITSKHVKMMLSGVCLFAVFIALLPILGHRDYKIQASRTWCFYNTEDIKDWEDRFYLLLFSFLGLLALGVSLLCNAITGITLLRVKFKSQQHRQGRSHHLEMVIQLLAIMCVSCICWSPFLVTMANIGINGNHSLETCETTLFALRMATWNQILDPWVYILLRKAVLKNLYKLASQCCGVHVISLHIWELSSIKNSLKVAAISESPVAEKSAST
Sequence of Cytochrome P450 2C9 (P11712 whole entry): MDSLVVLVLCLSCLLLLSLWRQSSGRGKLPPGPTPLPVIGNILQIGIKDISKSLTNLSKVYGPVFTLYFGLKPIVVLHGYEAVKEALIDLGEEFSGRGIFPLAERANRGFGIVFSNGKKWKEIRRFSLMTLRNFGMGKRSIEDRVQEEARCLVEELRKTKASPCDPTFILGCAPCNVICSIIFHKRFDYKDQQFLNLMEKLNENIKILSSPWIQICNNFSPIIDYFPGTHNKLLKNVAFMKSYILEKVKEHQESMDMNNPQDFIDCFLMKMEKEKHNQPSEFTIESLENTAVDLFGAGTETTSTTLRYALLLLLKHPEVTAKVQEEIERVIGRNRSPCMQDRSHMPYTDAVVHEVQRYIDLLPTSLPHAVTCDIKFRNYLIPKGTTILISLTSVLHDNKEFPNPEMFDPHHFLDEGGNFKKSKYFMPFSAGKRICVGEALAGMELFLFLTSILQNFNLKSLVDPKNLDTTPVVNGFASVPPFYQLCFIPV

Regarding `O=C(/C=C/c1cccc2c1N(Cc1ccc3ccccc3c1)C(=O)C2)NS(=O)(=O)c1cc(Cl)c(Cl)s1`, the remaining at 0.5 h in data set [1] worked out at 63.8%; in [2], 105%; in data set [3], 32.9%; in data set [6], 79.5%. The figures for the IC50 in [4] and in [5] were 1.3 nM and 5.4 nM, respectively. In [7], the EC50 worked out at 27 nM.
Turning to `O=C(/C=C/c1cccc2c1N(Cc1ccc(F)c(F)c1)C(=O)C2(CO)CO)NS(=O)(=O)c1ccc(F)c(F)c1`, the IC50 entry is “Active” in data set [8] and 45.4 nM in [4].
With `O=C(/C=C/c1cccc2c1N(Cc1ccc(Cl)cc1Cl)C(=O)C21OCCO1)NS(=O)(=O)c1cc(Cl)c(Cl)s1`, the IC50 entry is “Active” in data set [8] and 3.8 nM in data set [4]. Besides, the remaining at 0.5 h in [9] was found to be 28.4%.
Turning to `O=C(/C=C/c1cccc2c1N(Cc1ccc3ccccc3c1)C(=O)C21OCCO1)NS(=O)(=O)c1cccs1`, the remaining at 0.5 h in data set [9] was determined as 37.8%. Besides, the figures for the IC50 in data set [4] and in data set [5] were 13 nM and 679 nM, respectively.
For the compound `O=C(/C=C/c1cccc2c1N(Cc1ccc3ccccc3c1)C(=O)C2(F)F)NS(=O)(=O)c1cccs1`, the IC50 result was “Active” in data set [8], 202 nM in data set [4] and > 800 nM in [7]. Further, the “inhibition (INH)” value in [10] is listed as “Active”.
Regarding `O=C(/C=C/c1cccc2c1N(Cc1ccc3ccccc3c1)C(=O)C2(F)F)NS(=O)(=O)c1ccc(Cl)c(Cl)c1`, the figures for the remaining at 0.5 h in [1], in data set [2] and in data set [3] were 41.3%, 79.4% and 62.1%, respectively. Moreover, the IC50 in data set [4] is 0.3 nM; in data set [5], 4.5 nM; in data set [7], > 800 nM. For the same compound, the “inhibition (INH)” value in data set [10] is reported as “Active”.
As for `CC1C(=O)N(Cc2ccc3ccccc3c2)c2c(/C=C/C(=O)NS(=O)(=O)c3cccs3)cccc21` (configuration not stated), the remaining at 0.5 h worked out at 32.6% in data set [1]; 43.5% in data set [2]; 48% in [3]; 35.3% in data set [11]; 81.8% in data set [6]. Besides, the values for the IC50 in data set [4] and in [5] were 3.5 nM and 96.5 nM, respectively.
As to `CC1C(=O)N(Cc2ccc3ccccc3c2)c2c(/C=C/C(=O)NS(=O)(=O)c3cc(Cl)c(Cl)s3)cccc21` (configuration not stated), the remaining at 0.5 h is 67.7% in data set [1], 48.2% in [2], 8% in [3] and 67.7% in [6]. Also, the IC50 in data set [4] was 4.4 nM; in [5], 3.2 nM. For the same compound, the EC50 in data set [7] stood at 2 nM.
Consider `O=C(/C=C/c1cccc2c1N(Cc1ccc(Cl)cc1Cl)C(=O)C2(F)F)NS(=O)(=O)c1cc(Cl)c(Cl)s1`, for which the remaining at 0.5 h in [1] is 100%; in data set [2] it was 94.4%; in data set [3], 94.8%; in data set [11], 67.3%; in data set [6], 83.3%. Besides, the results for the IC50 in [4], in data set [5] and in data set [7] were 3.8 nM, 64 nM and > 800 nM, respectively. Besides, the “inhibition (INH)” value in data set [10] is recorded as “Active”.
On to `O=C(/C=C/c1cccc2c1N(Cc1ccc(Cl)cc1Cl)C(=O)C2(F)F)NS(=O)(=O)c1cccs1`, for which the half-inhibitory concentration (IC50) entry in [8] is “Active”; in [4], 237 nM; in data set [7], > 800 nM. Further, in data set [10], the “inhibition (INH)” value is given as “Active”.
`O=C(/C=C/c1cccc2c1N(Cc1ccc(Cl)cc1Cl)C(=O)C2)NS(=O)(=O)c1cc(Cl)c(Cl)s1`: the remaining at 0.5 h in data set [1] turned out to be 56.8%; in data set [2], 76.8%; in data set [3] it was 46.3%; in [11], 76.9%. The IC50 came out at 2.9 nM in data set [4] and 92.8 nM in data set [5].
As for `O=C(/C=C/c1cccc2c1N(Cc1ccc(Cl)cc1Cl)C(=O)C2)NS(=O)(=O)c1cccs1`, the results for the concentration for half-maximal inhibition (IC50) entry in data set [8] and in data set [4] were “Active” and 56 nM, respectively.
For `O=C(/C=C/c1cccc2c1N(Cc1ccc3ccccc3c1)C(=O)C2O)NS(=O)(=O)c1cc(F)c(F)cc1F` (configuration not stated), the results for the remaining at 0.5 h in [1], in data set [2] and in data set [3] were 73.5%, 95.6% and 99.7%, respectively. The IC50 in [12] is 8700 nM; in [13], > 20000 nM; in data set [14], > 20000 nM; in [4], 0.6 nM; in [5], 9.4 nM; in [18], > 20000 nM. Besides, the “inhibition (INH)” value in data set [15] was “Active”; in [16], “Active”; in [17] it was “Not Active”; in data set [10], “Not Active”; in data set [19] it was “Not Active”. In addition, in data set [7], the EC50 is 69 nM.
Regarding `O=C(/C=C/c1cccc2c1N(Cc1ccc3ccccc3c1)C(=O)C2(F)F)NS(=O)(=O)c1cc(F)c(F)cc1F`, the remaining at 0.5 h in [1] turned out to be 47.9%; in data set [2], 68.8%; in [3], 54.2%. Further, the concentration for half-maximal inhibition (IC50) was 0.3 nM in data set [4], 9.3 nM in data set [5] and > 800 nM in data set [7]. Moreover, in data set [10], the “inhibition (INH)” value was “Active”.
In the case of `O=C(/C=C/c1cccc2c1N(Cc1ccc3ccccc3c1)C(=O)C2O)NS(=O)(=O)c1ccc(F)c(F)c1` (configuration not stated), the remaining at 0.5 h worked out at 72.7% in data set [1], 89.3% in data set [2] and 87.9% in data set [3]. The half-maximal inhibitory concentration (IC50) in data set [12] was 2300 nM; in [13] it was > 20000 nM; in data set [14] it was > 20000 nM; in data set [4] it was 1.6 nM; in [5] it was 7.6 nM; in [18], > 20000 nM. Besides, the “inhibition (INH)” value is “Active” in data set [15]; “Active” in data set [16]; “Not Active” in [17]; “Not Active” in data set [10]; “Not Active” in data set [19]. Also, the concentration for a half-maximal effect (EC50) in [7] was 87 nM.
Turning to `O=C(/C=C/c1cccc2c1N(Cc1ccc3ccccc3c1)C(=O)C2(F)F)NS(=O)(=O)c1ccc(F)c(F)c1`, the remaining at 0.5 h came to 47.1% in data set [1], 68.1% in data set [2] and 45% in data set [3]. In addition, the half-inhibitory concentration (IC50) in [4] was 0.2 nM; in data set [5], 5 nM; in data set [7] it was > 800 nM. Also, the “inhibition (INH)” value in [10] is listed as “Active”.
For the compound `O=C(/C=C/c1cccc2c1N(Cc1ccc3ccccc3c1)C(=O)C2(F)F)NS(=O)(=O)c1cccc(Cl)c1`, the remaining at 0.5 h in data set [1] came to 21.6%; in data set [2], 64.5%; in data set [3], 21%. Besides, the half-maximal inhibitory concentration (IC50) in data set [4] is 0.1 nM; in data set [5], 1.9 nM; in data set [7], > 800 nM. The “inhibition (INH)” value in [10] is recorded as “Active”.

In general, IC50 refers to the concentration needed to halve the response being measured. A word on the EC50: it is the concentration needed to bring the measured effect to its halfway point.

(Values after ChEMBL document CHEMBL1156157, “1,7-Disubstituted oxyindoles are potent and selective EP(3) receptor antagonists” (Bioorg Med Chem Lett, 2010).)
